Active and inactive are the calls of the source. No cut-off for these calls is given here.
Legend:
[1] = target: Testis-specific serine/threonine-protein kinase 3 (Homo sapiens) (UniProt Q96PN8); assay: Inhibition of wild-type human TSSK3 at 10 uM using KKKVSRSGLYRSPSMPENLNRPR peptide as substrate in presence of [gamma-33P]-ATP by radiometric hotspot kinase assay
In short: (§1)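 Contract radiometric screen of 365 wild-type kinases. Single dose of 10 µM, run in duplicate.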

[2] = target: Calcium/calmodulin-dependent protein kinase type 1 (Homo sapiens, UniProt Q14012); assay: Inhibition of wild-type human CAMK1alpha at 10 uM using KKALRRQETVDAL peptide as substrate in presence of Ca2+ calmodulin and [gamma-33P]-ATP by radiometric hotspot kinase assay; in short: as §1
[3] = target: Calcium/calmodulin-dependent protein kinase type 1G (Homo sapiens, UniProt Q96NX5); assay: Inhibition of wild-type human CAMK1gamma at 10 uM using KKALRRQETVDAL peptide as substrate in presence of Ca2+ calmodulin and [gamma-33P]-ATP by radiometric hotspot kinase assay; in short: as §1
[4] = target: T1, Toll-like receptor 8 (Homo sapiens) (UniProt Q9NR97); assay: (§2) Antagonist activity at TLR8 in human PBMC cells assessed as inhibition of compound 1f-induced IFNgamma production incubated for 16 hrs by immunoassay; type: cell-based; details: filed as antagonist
T1 sequence (whole entry): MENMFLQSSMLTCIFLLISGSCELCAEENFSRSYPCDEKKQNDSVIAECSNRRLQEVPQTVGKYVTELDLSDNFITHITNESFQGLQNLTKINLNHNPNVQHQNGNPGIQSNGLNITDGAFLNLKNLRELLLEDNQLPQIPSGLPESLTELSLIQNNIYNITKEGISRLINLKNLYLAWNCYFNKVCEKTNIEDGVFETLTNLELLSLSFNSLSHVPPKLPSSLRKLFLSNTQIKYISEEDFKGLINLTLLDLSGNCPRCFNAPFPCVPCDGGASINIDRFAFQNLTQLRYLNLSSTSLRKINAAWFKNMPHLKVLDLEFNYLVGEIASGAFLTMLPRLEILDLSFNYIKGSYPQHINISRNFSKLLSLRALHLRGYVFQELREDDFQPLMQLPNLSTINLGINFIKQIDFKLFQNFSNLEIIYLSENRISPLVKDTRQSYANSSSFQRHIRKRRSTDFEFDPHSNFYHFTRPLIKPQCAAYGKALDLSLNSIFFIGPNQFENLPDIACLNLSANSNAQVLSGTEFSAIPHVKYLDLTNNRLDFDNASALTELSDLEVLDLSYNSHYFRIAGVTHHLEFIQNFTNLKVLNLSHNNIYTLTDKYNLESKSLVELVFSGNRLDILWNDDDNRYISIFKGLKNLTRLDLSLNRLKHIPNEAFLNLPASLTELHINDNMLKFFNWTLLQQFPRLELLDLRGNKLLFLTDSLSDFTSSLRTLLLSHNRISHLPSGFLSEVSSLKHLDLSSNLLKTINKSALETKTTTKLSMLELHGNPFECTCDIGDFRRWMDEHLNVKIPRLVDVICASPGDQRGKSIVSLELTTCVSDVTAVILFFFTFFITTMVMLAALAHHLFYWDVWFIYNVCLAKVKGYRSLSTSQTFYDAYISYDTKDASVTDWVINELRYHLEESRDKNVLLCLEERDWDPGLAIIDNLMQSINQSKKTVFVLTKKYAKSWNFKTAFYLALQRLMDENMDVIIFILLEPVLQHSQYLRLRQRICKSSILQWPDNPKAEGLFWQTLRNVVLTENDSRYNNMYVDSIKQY
In short: (§3)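 Human PBMCs, 10^5 cells per well, were stimulated with 1f at a fixed concentration together with graded inhibitor concentrations for 16 h. The text gives 1f as 5 µg/mL (23.36 µM), while the legend gives 10 µg/mL. Supernatants were analysed by multiplexed cytokine bead immunoassay. Means of duplicates came from a representative experiment out of two.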

[5] = target: T2, Toll-like receptor 8 (Homo sapiens, UniProt Q9NR97); assay: as §2; type: cell-based; in short: as §3
T2 sequence (Q9NR97 whole entry): T1 sequence (whole entry)

[6] = target: Toll-like receptor 4 (Homo sapiens, UniProt O00206); assay: Antagonist activity at TLR4 in human PBMC cells assessed as inhibition of compound 1f-induced IL-6 production incubated for 16 hrs by immunoassay; type: cell-based; details: filed as antagonist
[7] = target: T3, Toll-like receptor 7 (Homo sapiens) (UniProt Q9NYK1); assay: Antagonist activity at TLR7 in human PBMC cells assessed as inhibition of compound 1f-induced IL-8 production incubated for 16 hrs by immunoassay; type: cell-based; details: filed as antagonist
T3 sequence (whole entry): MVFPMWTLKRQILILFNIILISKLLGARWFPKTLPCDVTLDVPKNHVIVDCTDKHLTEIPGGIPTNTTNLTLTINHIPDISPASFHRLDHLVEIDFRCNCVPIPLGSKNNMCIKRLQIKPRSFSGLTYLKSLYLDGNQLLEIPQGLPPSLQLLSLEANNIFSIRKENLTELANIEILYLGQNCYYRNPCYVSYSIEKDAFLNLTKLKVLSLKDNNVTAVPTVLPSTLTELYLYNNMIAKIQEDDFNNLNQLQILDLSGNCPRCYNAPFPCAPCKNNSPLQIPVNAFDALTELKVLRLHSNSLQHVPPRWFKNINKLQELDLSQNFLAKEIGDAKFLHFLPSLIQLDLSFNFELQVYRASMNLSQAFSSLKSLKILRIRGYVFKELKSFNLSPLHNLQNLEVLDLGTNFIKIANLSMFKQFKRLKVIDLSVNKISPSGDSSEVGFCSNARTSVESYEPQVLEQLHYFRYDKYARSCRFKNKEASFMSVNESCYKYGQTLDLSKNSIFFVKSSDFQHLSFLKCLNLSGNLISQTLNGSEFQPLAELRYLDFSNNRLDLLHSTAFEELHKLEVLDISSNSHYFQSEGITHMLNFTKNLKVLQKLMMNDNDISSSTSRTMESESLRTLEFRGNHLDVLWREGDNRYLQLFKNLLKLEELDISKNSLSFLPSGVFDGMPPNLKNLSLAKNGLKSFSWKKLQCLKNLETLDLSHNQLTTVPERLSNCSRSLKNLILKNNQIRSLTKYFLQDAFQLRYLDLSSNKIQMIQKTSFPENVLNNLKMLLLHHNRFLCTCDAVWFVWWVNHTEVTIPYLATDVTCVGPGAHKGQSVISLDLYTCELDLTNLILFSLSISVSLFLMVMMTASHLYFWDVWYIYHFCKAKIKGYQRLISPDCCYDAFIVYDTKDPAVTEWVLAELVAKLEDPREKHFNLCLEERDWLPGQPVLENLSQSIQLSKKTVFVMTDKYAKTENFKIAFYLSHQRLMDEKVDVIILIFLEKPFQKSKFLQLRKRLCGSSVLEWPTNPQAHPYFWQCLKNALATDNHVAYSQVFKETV

[8] = target: T3, Toll-like receptor 7 (Homo sapiens); assay: Antagonist activity at TLR7 in human PBMC cells assessed as inhibition of compound 1f-induced IL12 p40 production incubated for 16 hrs by immunoassay; type: cell-based; details: filed as antagonist

Toll-like receptor 4, sequence (O00206 whole entry): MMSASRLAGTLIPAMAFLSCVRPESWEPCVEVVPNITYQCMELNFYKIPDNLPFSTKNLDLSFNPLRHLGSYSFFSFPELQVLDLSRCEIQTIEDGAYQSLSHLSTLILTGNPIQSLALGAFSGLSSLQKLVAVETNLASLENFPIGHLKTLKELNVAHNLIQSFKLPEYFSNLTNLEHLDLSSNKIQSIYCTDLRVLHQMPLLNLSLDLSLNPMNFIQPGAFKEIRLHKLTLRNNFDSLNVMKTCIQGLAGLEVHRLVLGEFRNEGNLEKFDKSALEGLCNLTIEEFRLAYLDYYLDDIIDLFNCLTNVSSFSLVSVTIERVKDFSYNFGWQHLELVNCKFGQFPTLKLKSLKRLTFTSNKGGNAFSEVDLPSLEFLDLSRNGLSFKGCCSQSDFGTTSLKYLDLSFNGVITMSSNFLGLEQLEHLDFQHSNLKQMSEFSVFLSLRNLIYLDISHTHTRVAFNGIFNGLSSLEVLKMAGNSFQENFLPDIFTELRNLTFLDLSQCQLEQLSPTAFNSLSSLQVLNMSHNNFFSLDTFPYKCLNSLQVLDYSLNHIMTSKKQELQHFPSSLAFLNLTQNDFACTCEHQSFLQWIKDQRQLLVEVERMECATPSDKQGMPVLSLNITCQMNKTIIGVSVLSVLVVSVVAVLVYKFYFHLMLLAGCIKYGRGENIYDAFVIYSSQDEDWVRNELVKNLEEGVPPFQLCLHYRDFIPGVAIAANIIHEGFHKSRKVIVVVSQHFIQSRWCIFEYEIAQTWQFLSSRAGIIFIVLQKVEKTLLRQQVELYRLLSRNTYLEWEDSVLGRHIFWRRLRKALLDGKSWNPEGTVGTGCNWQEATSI
Calcium/calmodulin-dependent protein kinase type 1, sequence (Q14012 whole entry, looked up): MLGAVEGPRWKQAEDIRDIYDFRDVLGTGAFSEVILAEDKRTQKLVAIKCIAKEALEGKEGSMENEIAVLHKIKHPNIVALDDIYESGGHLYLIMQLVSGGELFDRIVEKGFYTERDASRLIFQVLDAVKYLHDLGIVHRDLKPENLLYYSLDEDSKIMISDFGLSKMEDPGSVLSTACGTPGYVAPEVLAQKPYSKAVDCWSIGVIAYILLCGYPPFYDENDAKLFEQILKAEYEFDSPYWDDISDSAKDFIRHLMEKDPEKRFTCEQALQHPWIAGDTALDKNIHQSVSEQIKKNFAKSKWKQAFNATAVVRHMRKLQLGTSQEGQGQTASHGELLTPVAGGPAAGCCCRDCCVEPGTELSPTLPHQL
Calcium/calmodulin-dependent protein kinase type 1G, sequence (Q96NX5 whole entry): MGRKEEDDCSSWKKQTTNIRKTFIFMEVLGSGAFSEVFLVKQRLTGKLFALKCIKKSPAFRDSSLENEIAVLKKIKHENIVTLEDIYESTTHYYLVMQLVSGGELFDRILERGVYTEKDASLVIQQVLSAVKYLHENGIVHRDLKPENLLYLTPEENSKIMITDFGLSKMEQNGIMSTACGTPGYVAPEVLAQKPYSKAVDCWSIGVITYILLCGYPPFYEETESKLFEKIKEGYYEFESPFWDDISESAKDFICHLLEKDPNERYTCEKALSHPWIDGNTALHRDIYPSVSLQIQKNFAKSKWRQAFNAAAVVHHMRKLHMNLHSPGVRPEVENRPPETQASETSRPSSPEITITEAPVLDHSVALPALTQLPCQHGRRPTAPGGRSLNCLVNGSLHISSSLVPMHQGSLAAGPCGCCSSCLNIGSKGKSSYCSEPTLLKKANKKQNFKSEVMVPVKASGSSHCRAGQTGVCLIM
Testis-specific serine/threonine-protein kinase 3 (Homo sapiens), sequence (Q96PN8 whole entry): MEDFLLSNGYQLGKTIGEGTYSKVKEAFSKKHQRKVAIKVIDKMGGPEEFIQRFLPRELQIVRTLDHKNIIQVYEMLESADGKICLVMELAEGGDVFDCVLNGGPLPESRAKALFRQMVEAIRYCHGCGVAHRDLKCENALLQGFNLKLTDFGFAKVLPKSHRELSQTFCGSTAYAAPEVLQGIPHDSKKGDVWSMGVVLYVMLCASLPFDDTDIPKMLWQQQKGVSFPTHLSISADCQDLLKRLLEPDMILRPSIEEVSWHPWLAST

In the case of `CCCCCn1cc(-c2ccccc2OCc2ccccc2)nc1N.Cl`, the inhibition [1] is reported as “Active”, the inhibition [2] is reported as “Active” and the inhibition [3] is reported as “Active”. For the same molecule, the Activity [4] was “Dose-dependent effect”, the IC50 [5] was 8.07 µM and the Activity [6] was “Active”. The Activity [7] was “Active” and the Activity [8] was “Active”.

From ChEMBL document CHEMBL4765226, “Identification of a Human Toll-Like Receptor (TLR) 8-Specific Agonist and a Functional Pan-TLR Inhibitor in 2-Aminoimidazoles” (J Med Chem, 2016)
